# Assay outcomes: PubChem, Broad Institute
# Pf Dd2 inh: blocks growth of Plasmodium falciparum Dd2 parasites; P. falciparum Dd2 growth, SYBR Green, 72 h; active compounds read low; actives 2.3% (n = 94,000); AID 1159554; activity change, % at 10 µM; in the data active means activity change below about -80%; inconclusive means no clear call, values can overlap the other calls
# IDH1 mut inh: blocks human IDH1 R132H reductase activity | actives 0.18% (n = 70,000) | O75874 | inhibition, % at 10 µM | diaphorase/resazurin fluorescence, 60 min; in the data active means inhibition above about 34%; inconclusive means no clear call, values can overlap the other calls; inactive means below about 11%;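 further: 0% = DMSO and 100% = no enzyme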
# Target sequence (O75874 whole entry R132H): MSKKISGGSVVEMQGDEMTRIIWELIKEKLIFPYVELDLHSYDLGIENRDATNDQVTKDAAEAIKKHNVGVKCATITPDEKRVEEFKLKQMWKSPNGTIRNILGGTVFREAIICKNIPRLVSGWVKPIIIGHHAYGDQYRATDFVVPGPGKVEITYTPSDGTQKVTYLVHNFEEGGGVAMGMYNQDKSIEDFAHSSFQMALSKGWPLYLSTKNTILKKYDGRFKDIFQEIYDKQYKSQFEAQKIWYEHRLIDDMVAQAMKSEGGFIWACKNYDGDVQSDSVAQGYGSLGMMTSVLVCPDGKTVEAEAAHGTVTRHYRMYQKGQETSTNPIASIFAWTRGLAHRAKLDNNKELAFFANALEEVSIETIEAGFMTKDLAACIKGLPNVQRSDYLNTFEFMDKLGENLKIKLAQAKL
# T cruzi growth-1: inhibitors of T. cruzi proliferation; T. cruzi beta-gal in NIH3T3, GalScreen luminescence, 90 h; inhibition, % at 8.34 µM; actives 5.9% (n = 77,000); AID 624255;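 active means mean inhibition above about 93%, with at least 55% of replicates each passing it, limit read from the data, passing the limit was not always enough; inconclusive means only one of those two conditions holds; inactive means neither condition holds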
# KDM4C inh: blocks human GASC-1 (KDM4C) demethylase activity | GST-KDM4C 2-372, H3K9me3 peptide, LANCE TR-FRET | inhibition, % at 12.5 µM | actives 0.15% (n = 96,000);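 active means mean replicate inhibition above about 25%, with at least 55% of replicates also reaching it, limit read from the data, passing the limit was not always enough; inconclusive means only one of those two conditions met; inactive means neither condition met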
#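 Test system – GST-tagged GASC-1 (JMJD2C) catalytic fragment, aa 2-372 · Medium – HEPES buffer, pH 7.5, plus ascorbate · Reagent – H3K9me3 peptide with Fe(II)/2OG · Compound – one test concentration per compound · Timing – 30 min reaction, 60 min detection, RT · Technique – TR-FRET with Eu antibody and ULight streptavidin, EDTA stop · Read-out basis – inhibition from TR-FRET ratio decrease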
# T cruzi growth-2: Trypanosoma cruzi proliferation inhibition; shares compounds with T cruzi growth-1; inhibition, % at 8.35 µM; T. cruzi beta-gal in NIH3T3, GalScreen luminescence, 90 h; actives 72% (n = 5,600);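 active means mean replicate inhibition above about 95% and at least 55% of replicates individually reaching it, limit read from the data; inconclusive means only one of the two criteria is met; inactive means neither criterion is met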
# T cruzi growth-3: inhibitors of T. cruzi proliferation; shares compounds with T cruzi growth-1; T. cruzi beta-gal in NIH3T3, GalScreen luminescence, 90 h; inhibition, % at 2.09 µM; actives 21% (n = 5,600);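 active means mean inhibition above about 95%, with at least 55% of replicates also reaching it, limit read from the data; inconclusive means meets just one of the two conditions; inactive means meets neither condition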;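 further: plate controls were neutral control median for no effect and positive control median for full effect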
# 3T3 cytotox: kills mouse NIH/3T3 fibroblasts | AID 651742 | cytotoxicity (signal decrease), % at 8.35 µM | NIH/3T3 viability, CellTiter-Glo ATP luminescence, 90 h | actives 14% (n = 5,600) | shares compounds with T cruzi growth-1;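 active means mean signal decrease across replicates above about 35% based on untreated-well scatter, with enough replicates individually passing, limit read from the data; inconclusive means no rule stated though some were filed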;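 further: 0% = median of neutral control wells and 100% = median of positive control wells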
# NIH3T3 tox 2: cytotoxicity in mouse NIH/3T3 fibroblasts; shares compounds with T cruzi growth-1; NIH/3T3 viability, CellTiter-Glo ATP luminescence, 90 h; inhibition, % at 24.9 µM; actives 56% (n = 5,600); AID 651744;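 active means mean loss of cell viability signal at or above a set limit, and enough replicates individually reaching it; inconclusive means meets only the mean limit or only the replicate share; inactive means meets neither condition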;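 further: 0% = median of neutral control wells and 100% = median of positive control wells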
# Active calls of the source: *; ? = inconclusive; . = no result given. In the library only some 5.8% were active in any assay of this set; here they are far more common.
SMILES,Pf Dd2 inh,IDH1 mut inh,T cruzi growth-1,KDM4C inh,T cruzi growth-2,T cruzi growth-3,3T3 cytotox,NIH3T3 tox 2
CCn1c(SCC(=O)c2ccc(Cl)cc2Cl)nnc1-c1cccnc1,.,0.2,.,.,.,.,.,.
COC(=O)c1c(=O)n(O)c2cc(Cl)c(Cl)cc2[n+]1[O-],.,0.2,.,.,.,.,.,.
CC(C)CC#Cc1ccc2c(c1)O[C@H](CN(C)Cc1ccc3c(c1)OCO3)[C@H](C)CN([C@H](C)CO)S2(=O)=O,-32.7,-0.4,89.2,.,.,.,.,.
Cc1nn(CC(=O)Nc2cc(Cl)cc(Cl)c2)c(C)c1[N+](=O)[O-],.,-0.1,.,.,.,.,.,.
COC(=O)c1cccc(NC(=O)COc2ccc([N+](=O)[O-])cc2)c1,.,-0.7,.,.,.,.,.,.
CCN(C(=O)C(C)Oc1ccccc1)c1ccccc1C (stereo unspecified),.,-0.3,.,.,.,.,.,.
COc1ccc(NC(=O)Nc2ccc3c(c2)C(=O)N([C@H](C)CO)C[C@@H](C)[C@H](CN(C)C(=O)Nc2ccc4c(c2)OCO4)OCCCC[C@@H](C)O3)cc1,-42.5,0.2,116.9*,0.2,110.6*,63.6,9.1,17.5
CC(C)NC(=O)N(C)C[C@H]1Oc2cc(-c3ccncc3)ccc2S(=O)(=O)N([C@H](C)CO)C[C@@H]1C,-1.2,0.5,107.0*,-1.2,86.6,57.7,0.9,10.5
CO[C@H]1CN(C)C(=O)c2cc(NC(=O)c3nc4ccccc4s3)ccc2OC[C@@H](C)N(Cc2ccncc2)C[C@H]1C,.,9.9,94.0,0.4,.,.,.,.
COc1ccc(NC(=O)Nc2cccc3c2O[C@@H](CN(C)Cc2ccc(C(=O)Nc4ccccc4N)cc2)[C@H](C)CN([C@H](C)CO)C3=O)cc1,-69.6,.,?,-0.7,94.4,86.1,14.0,65.4*
C[C@H](CO)N1C[C@H](C)[C@@H](CN(C)Cc2ccc(C(F)(F)F)cc2)OCCCC[C@H](C)Oc2ccc(NS(C)(=O)=O)cc2C1=O,-24.6,0.4,92.8*,-0.2,109.0*,32.4,21.0,53.5*
COc1ccc(NC(=O)Nc2ccc3c(c2)C(=O)N([C@@H](C)CO)C[C@@H](C)[C@H](CN(C)Cc2ccc(Cl)c(Cl)c2)OCCCC[C@@H](C)O3)cc1,-69.5,2.3,125.5*,-0.6,99.7*,116.9*,20.3,30.6
O=C(Cc1ccncc1)N1CC[C@@H]2[C@H]1c1cc(-c3cccc(F)c3)ccc1N[C@@H]2CO,-70.9,.,117.8*,-0.7,107.5*,75.2,5.7,24.5
CCc1cnc(N2[C@H](C#N)[C@H](c3ccc(C#CC(C)C)cc3)[C@@H]2CO)s1,-38.0,.,96.4*,-1.3,100.5*,112.6*,6.2,0.2
COc1ccc(CN(C)C[C@H]2Oc3ccc(NS(=O)(=O)c4ccc(OC)cc4)cc3CC(=O)N([C@H](C)CO)C[C@@H]2C)cc1,-19.3,0.0,.,6.7,.,.,.,.
O=C(C[C@H]1CC[C@H]2[C@@H](COC[C@H](O)CN2Cc2cccc(Cl)c2)O1)N1CCCCC1,4.1,.,121.9*,1.7,78.0,30.5,0.4,10.4
N#C[C@H]1[C@@H](c2ccc(/C=C/c3ccccc3)cc2)[C@@H](CO)N1C(=O)C1CC1,41.2,.,?,-0.5,106.2*,40.3,19.8,34.8*
Cc1ccc(S(=O)(=O)Nc2ccc3c(c2)C(=O)N([C@@H](C)CO)C[C@H](C)[C@H](CN(C)C(=O)Nc2cccc4ccccc24)OCCCC[C@H](C)O3)cc1,?,.,105.4*,1.2,106.0*,83.9,-29.1,1.8
C[C@H](CO)N1C[C@H](C)[C@@H](CN(C)Cc2ccc(-c3ccccc3)cc2)Oc2ccc(NC(=O)Nc3cccc4ccccc34)cc2C1=O,-15.6,.,101.6*,0.1,106.2*,71.8,9.4,27.6
C[C@@H]1CN([C@@H](C)CO)C(=O)c2c(c3ccccc3n2C)-c2ccccc2CO[C@@H]1CN(C)Cc1ccc(F)cc1,-56.1,.,.,0.2,.,.,.,.
OC[C@@H]1[C@H](c2ccc(C#Cc3ccccc3F)cc2)[C@@H]2CN(Cc3cncnc3)CCCCN12,-23.3,.,106.7*,-0.5,107.3*,86.7,47.4*,103.7*
CC(=O)c1ccc(NC(=O)CSc2nnc3n(C)c(=O)c4c5c(sc4n23)CCCC5)cc1,.,-0.2,.,.,.,.,.,.
CS(=O)(=O)N(CC(=O)Nc1cccc([N+](=O)[O-])c1)c1ccc(F)c(Cl)c1,.,-0.2,.,.,.,.,.,.
O=S(=O)(c1ccccc1F)N1CCCCN2[C@H](CO)[C@H](c3ccc(-c4ccncc4)cc3)[C@H]2C1,-16.1,.,101.7*,-0.7,104.9*,35.4,9.4,0.2
O=C(c1ccc(F)cc1)N1CCCCN2[C@H](CO)[C@H](c3ccc(/C=C/c4ccccc4)cc3)[C@@H]2C1,-17.5,.,110.9*,-1.5,106.8*,?,23.3,105.2*
SMILES,Pf Dd2 inh,IDH1 mut inh,T cruzi growth-1,KDM4C inh,T cruzi growth-2,T cruzi growth-3,3T3 cytotox,NIH3T3 tox 2
Cc1ccc(N(Cc2ccco2)C(=O)c2cccc(S(=O)(=O)N3CCOCC3)c2)cc1,.,0.4,.,.,.,.,.,.
Cc1ccc(S(=O)(=O)Nc2ccc3c(c2)C(=O)N([C@H](C)CO)C[C@@H](C)[C@H](CN(C)C(=O)Nc2ccc(F)cc2)OCCCC[C@@H](C)O3)cc1,-85.3*,-0.1,98.4*,1.9,97.3*,71.9,-1.2,25.4*
C[C@@H]1CN([C@@H](C)CO)C(=O)c2cc(NC(=O)Cc3cn(C)c4ccccc34)ccc2O[C@H]1CN(C)Cc1ccc(C(F)(F)F)cc1,1.1,-4.2,112.8*,5.4,105.1*,-0.7,10.1,?
C[C@H]1CN([C@@H](C)CO)C(=O)c2cc(C3=CCCCC3)cnc2O[C@@H]1CN(C)Cc1ccccc1C(=O)O,-6.8,.,108.0*,-0.8,22.6,5.8,8.9,-23.6
Cc1ccc(S(=O)(=O)N2C[C@H](O)COC[C@H]3O[C@H](CC(=O)NCc4ccc(Cl)c(Cl)c4)CC[C@@H]32)cc1,10.9,.,89.8,-0.3,.,.,.,.
COc1ccc(S(=O)(=O)N(C)C[C@H]2OCCCC[C@H](C)Oc3ccc(NC(=O)c4ccccc4)cc3C(=O)N([C@H](C)CO)C[C@@H]2C)cc1,-71.3,-0.3,88.9,0.0,.,.,.,.
CC(C)C#Cc1ccc2c(c1)O[C@@H](CN(C)C(=O)c1cccnc1)[C@H](C)CN([C@@H](C)CO)S2(=O)=O,7.7,80.6*,103.2*,52.3*,76.4,63.5,22.1,38.9*
C[C@@H]1CN([C@H](C)CO)C(=O)Cc2cc(NC(=O)Nc3cccc4ccccc34)ccc2O[C@H]1CN(C)Cc1ccc(Oc2ccccc2)cc1,15.7,0.3,96.3*,-1.9,107.1*,80.4,8.9,11.6
